Assay results taken from ChEMBL document CHEMBL4330067, “Synthesis and mechanistic studies of diketo acids and their bioisosteres as potential antibacterial agents” (Eur J Med Chem, 2019).
In brackets after ≈: the same amount, converted by molar mass. Activity calls are given as the source filed them. The calls are words filed in the database; no cut-off is given here.

Columns and labels:
Salmonella typhimurium = test: Antibacterial activity against Salmonella typhimurium MTCC 3224 after 24 hrs by broth dilution assay; assay type: functional, Salmonella enterica subsp. enterica serovar Typhimurium; conditions: Salmonella enterica, MTCC 3224, 24 h
Outline: (§1)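 Broth dilution per NCCLS in nutrient broth, serial dilutions 1000 to 7.8 µg/mL, DMSO below 4% final. Inoculum approx. 2.5×10⁶ cells/mL, 37 °C with shaking at 150 rpm for 24 h. MIC taken as the lowest concentration with no visible growth. Ciprofloxacin served as positive control.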

[1] = Cytotoxicity against CHO cells assessed as cell viability at 100 ug/mL after 48 hrs by MTT assay relative to control; assay type: cell-based, Cricetulus griseus; conditions: chinese hamster, read-out: Activity
Outline: (§2)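 MTT assay: cells maintained in DMEM with 10% FBS and penicillin/streptomycin at 37 °C, 5% CO2. Seeded at approx. 2×10⁴ cells/well, 24 h before treatment, then exposed to 10 to 400 µg/mL for 48 h at 37 °C. MTT (5 mg/mL stock in PBS) added for 4 h, formazan dissolved in DMSO, A570 read. Triplicate wells; viability given relative to untreated cells.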

Escherichia coli [2] = test: Anti-biofilm activity against Escherichia coli after 24 hrs by XTT assay; assay type: functional, organism-based
Outline: (§3)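 Biofilm XTT reduction assay: serial dilutions 1000 to 7.8 µg/mL in tryptic soy broth, inoculum approx. 5×10⁵ CFU/mL, 37 °C for 24 h static. Non-adherent cells removed by PBS wash, XTT added, 90 min at 37 °C in dark, absorbance at 490 nm. IC50 (50% inhibition of biofilm formation) read from dose-response curves.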

Escherichia coli [3] = test: Anti-biofilm activity against Escherichia coli assessed as poor cell density at 2MIC after 24 hrs by SEM analysis; assay type: functional, organism-based
Escherichia coli [4] = test: Synergistic antibacterial activity against Escherichia coli MRAE33 after 18 hrs in presence of ciprofloxacin by checkerboard method; assay type: functional; conditions: MRAE33, 18 h
Outline: (§4)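 Checkerboard combination with ciprofloxacin in Mueller-Hinton broth: compound 1024 to 16 µg/mL crossed with ciprofloxacin 128 to 2 µg/mL. Inoculum 5×10⁵ CFU/mL suspension, 18 h at 37 °C. Fractional inhibitory concentration index derived from the combination.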

Escherichia coli [5] = test: Synergistic antibacterial activity against Escherichia coli MRA11 assessed as ciprofloxacin MIC at 16 to 1024 ug/mL after 18 hrs by checkerboard method; assay type: functional; conditions: MRA11, 18 h; outline: as §4
Escherichia coli [6] = test: Antibacterial activity against Escherichia coli MRC24 after overnight incubation; assay type: functional
Outline: (§5)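 Multidrug-resistant E. coli isolates in Luria broth, test range 8 to 1024 µg/mL (ciprofloxacin 0.49 to 63.3 µg/mL). Inoculum 10 µL of a 1000-fold diluted 0.1 OD600 culture, incubated overnight at 37 °C. OD read at 600 nm. % inhibition = (a−b)/a×100, with media and compound-colour blanks subtracted.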

Escherichia coli [7] = test: Bactericidal activity against Escherichia coli at sub-MIC after 22 hrs by spectrophotometric analysis; assay type: functional, organism-based
Outline: (§6)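 Growth kinetics in 50 mL nutrient broth seeded at approx. 2×10⁶ cells/mL, compound at 2MIC, MIC and ½MIC, 37 °C at 160 rpm. Ciprofloxacin 10 µg/mL as positive control. 1 mL aliquots taken every 2 h from 0 to 22 h. Turbidity read at 600 nm and OD plotted against time.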

[8] = Inhibition of Mycobacterium tuberculosis methionine aminopeptidase 1C using Met-AMC as substrate by Dixon method
CHO = test: Cytotoxicity against CHO cells at 50 ug/mL after 48 hrs by MTT assay; assay type: cell-based, Cricetulus griseus; conditions: chinese hamster; outline: as §2
Escherichia coli [9] = test: Synergistic antibacterial activity against Escherichia coli MRA11 after 18 hrs in presence of ciprofloxacin by checkerboard method; assay type: functional; conditions: MRA11, 18 h; outline: as §4
Enterococcus faecalis [10] = test: Inhibition of Enterococcus faecalis methionine aminopeptidase 1A at 100 uM using Met-AMC as substrate relative to control
Outline: (§7)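 Purified MetAP at 4 µM in 50 mM HEPES with 150 mM KCl and CoCl2 at 3 molar equivalents of enzyme. pH 7.5 for SpMetAP1a and EfMetAP1a, pH 8.0 for HsMetAP1b. Substrate L-Met-AMC at 50, 100 and 150 µM. Compounds (10 mM DMSO stocks) tested over 1 to 120 µM for % inhibition; Ki by Dixon method.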

Streptococcus pneumoniae = test: Inhibition of Streptococcus pneumoniae methionine aminopeptidase 1A at 100 uM using Met-AMC as substrate relative to control; outline: as §7
Escherichia coli [11] = test: Antibacterial activity against Escherichia coli MRAE26 after overnight incubation; assay type: functional; outline: as §5
Escherichia coli [12] = test: Bactericidal activity against Escherichia coli at 1 to 2 times MIC after 24 hrs by spectrophotometric analysis; assay type: functional, organism-based; outline: as §6
Pseudomonas aeruginosa = test: Bactericidal activity against Pseudomonas aeruginosa at 1 to 2 times MIC after 24 hrs by spectrophotometric analysis; assay type: functional, organism-based; outline: as §6
Escherichia coli [13] = test: Synergistic antibacterial activity against Escherichia coli MRAE33 assessed as ciprofloxacin MIC at 16 to 1024 ug/mL after 18 hrs by checkerboard method; assay type: functional; conditions: MRAE33, 18 h; outline: as §4
[14] = Inhibition of Streptococcus pneumoniae methionine aminopeptidase 1A using Met-AMC as substrate by Dixon method; outline: as §7
Escherichia coli [15] = test: Antibacterial activity against Escherichia coli ATCC 25922 after 24 hrs by broth dilution assay; assay type: functional; conditions: ATCC 25922, 24 h; outline: as §1
Escherichia coli [16] = test: Antibacterial activity against Escherichia coli MRC17 after overnight incubation; assay type: functional; outline: as §5
Escherichia coli [17] = test: Induction of cellular damage in Escherichia coli assessed as distorted cell membrane at MIC after 1 hr by TEM analysis; assay type: functional, organism-based
Enterococcus faecalis [18] = test: Anti-biofilm activity against Enterococcus faecalis after 24 hrs by XTT assay; assay type: functional, organism-based; outline: as §3
Escherichia coli [19] = test: Antibacterial activity against Escherichia coli MRA11 at 512 ug/mL after 24 hrs by broth dilution assay relative to control; assay type: functional; outline: as §5
Klebsiella pneumoniae = test: Anti-biofilm activity against Klebsiella pneumoniae after 24 hrs by XTT assay; assay type: functional, organism-based; outline: as §3

## Cc1c(C(=O)/C=C(\O)C(=O)N[C@H](C)C(=O)O)oc2ccc(Br)cc12
Salmonella typhimurium
  MIC: 500 µg/mL (≈ 1260 µM)
[1]
  viability at 48 h, 100 ug/mL: 70%
Escherichia coli [2]
  IC50: 0.404 µg/mL (≈ 1.02 µM)
Escherichia coli [3]
  Activity: Active
Escherichia coli [4]
  MIC: 16 µg/mL
Escherichia coli [5]
  MIC: 16 µg/mL
Escherichia coli [6]
  ICmax: 512 µg/mL
Escherichia coli [7]
  Activity: Active
[8]
  Ki: 9.89 µM
CHO
  Activity: Non-Toxic
Escherichia coli [9]
  MIC: 512 µg/mL
Enterococcus faecalis [10]
  inhibition: 92.7%
Streptococcus pneumoniae
  inhibition: 98.2%
Escherichia coli [11]
  ICmax: 1024 µg/mL
Escherichia coli [12]
  Activity: Active
Pseudomonas aeruginosa
  Activity: Active
Escherichia coli [13]
  MIC: 2 µg/mL
[14]
  Ki: 28.3 µM
Escherichia coli [15]
  MIC: 62.5 µg/mL (≈ 158 µM)
Escherichia coli [16]
  ICmax: 512 µg/mL
Escherichia coli [16]; Escherichia coli, MRC17
  MIC: 512 µg/mL (≈ 1290 µM)
Escherichia coli [17]
  Activity: Active
Enterococcus faecalis [18]
  IC50: 1240 µg/mL (≈ 3140 µM)
Escherichia coli [19]
  Activity: 100%
Klebsiella pneumoniae
  IC50: 113 µg/mL (≈ 286 µM)
